Test results published in ChEMBL document CHEMBL1255284, “Aspergillus section Fumigati: antifungal susceptibility patterns and sequence-based identification” (2008).
In brackets after ≈: the same amount, converted by molar mass.

How the values were obtained:
Aspergillus lentulus [1] = experiment: Antimicrobial activity against Aspergillus lentulus isolate CNM-CM-3537 obtained from sputum of patient after 48 hrs by broth microdilution method; format: functional; conditions: isolate CNM-CM-3537, 48 h
How it was run: (§1)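 CLSI M38-A broth microdilution with modifications: RPMI 1640 with L-glutamine, 2% glucose, buffered to pH 7 with 0.165 M MOPS. Inoculum of 1 × 10^5 to 5 × 10^5 CFU/ml from 3- to 5-day-old cultures. Incubated 35°C, 48 h, humid. Visual reading with a mirror. MIC is complete growth inhibition; echinocandin MEC is hyphal morphological alteration. Azoles 8 to 0.015 μg/ml; others 16 to 0.03 μg/ml.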

Aspergillus lentulus [2] = experiment: Antimicrobial activity against Aspergillus lentulus isolate CNM-CM-4426 obtained from sputum of patient after 48 hrs by broth microdilution method; format: functional; conditions: isolate CNM-CM-4426, 48 h; how it was run: as §1
Aspergillus lentulus [3] = experiment: Antimicrobial activity against Aspergillus lentulus isolate CNM-CM-3134 obtained from sputum of patient after 48 hrs by broth microdilution method; format: functional; conditions: isolate CNM-CM-3134, 48 h; how it was run: as §1
Aspergillus lentulus [4] = experiment: Antimicrobial activity against Aspergillus lentulus isolate CNM-CM-4428 obtained from skin of patient after 48 hrs by broth microdilution method; format: functional; conditions: isolate CNM-CM-4428, 48 h; how it was run: as §1
Aspergillus lentulus [5] = experiment: Antimicrobial activity against Aspergillus lentulus isolate CNM-CM-3364 obtained from bronchoalveolar lavage fluid of patient after 48 hrs by broth microdilution method; format: functional; conditions: isolate CNM-CM-3364, Lung; how it was run: as §1
[6] = tested on: Aspergillus fumisynnematus; experiment: Antimicrobial activity against Aspergillus fumisynnematus isolate CNM-CM-4063 obtained from bronchoalveolar aspirate of patient after 48 hrs by broth microdilution method; format: functional; conditions: isolate CNM-CM-4063, Lung; how it was run: as §1
Neosartorya hiratsukae [7] = experiment: Antimicrobial activity against Neosartorya hiratsukae isolate CNM-CM-3764 obtained from oropharyngeal exudate of patient after 48 hrs by broth microdilution method; format: functional; conditions: Aspergillus hiratsukae, isolate CNM-CM-3764, 48 h; how it was run: as §1
Neosartorya hiratsukae [8] = experiment: Antimicrobial activity against Neosartorya hiratsukae isolate CNM-CM-3740 obtained from oropharyngeal exudate of patient after 48 hrs by broth microdilution method; format: functional; conditions: Aspergillus hiratsukae, isolate CNM-CM-3740, 48 h; how it was run: as §1
Neosartorya hiratsukae [9] = experiment: Antimicrobial activity against Neosartorya hiratsukae isolate CNM-CM-3303 obtained from skin of patient after 48 hrs by broth microdilution method; format: functional; conditions: Aspergillus hiratsukae, isolate CNM-CM-3303, 48 h; how it was run: as §1
Aspergillus lentulus [10] = experiment: Antimicrobial activity against Aspergillus lentulus isolate CNM-CM-4370 obtained from sputum of patient after 48 hrs by broth microdilution method; format: functional; conditions: isolate CNM-CM-4370, 48 h; how it was run: as §1
Aspergillus lentulus [11] = experiment: Antimicrobial activity against Aspergillus lentulus isolate CNM-CM-4420 obtained from nail of patient after 48 hrs by broth microdilution method; format: functional; conditions: isolate CNM-CM-4420, 48 h; how it was run: as §1
[12] = tested on: Aspergillus fumigatiaffinis; experiment: Antimicrobial activity against Aspergillus fumigatiaffinis isolate CNM-CM-3227 obtained from bronchoalveolar lavage fluid of patient after 48 hrs by broth microdilution method; conditions: isolate CNM-CM-3227, Lung
Aspergillus lentulus [13] = experiment: Antimicrobial activity against Aspergillus lentulus isolate CNM-CM-3599 obtained from sputum of patient after 48 hrs by broth microdilution method; format: functional; conditions: isolate CNM-CM-3599, 48 h; how it was run: as §1
Aspergillus lentulus [14] = experiment: Antimicrobial activity against Aspergillus lentulus isolate CNM-CM-4330 obtained from sputum of patient after 48 hrs by broth microdilution method; format: functional; conditions: isolate CNM-CM-4330, 48 h; how it was run: as §1
Aspergillus viridinutans [15] = experiment: Antimicrobial activity against Aspergillus viridinutans isolate CNM-CM-3147 obtained from oropharyngeal exudate of patient after 48 hrs by broth microdilution method; format: functional; conditions: isolate CNM-CM-3147, 48 h; how it was run: as §1
Neosartorya hiratsukae [16] = experiment: Antimicrobial activity against Neosartorya hiratsukae isolate CNM-CM-4328 obtained from cornea of patient after 48 hrs by broth microdilution method; format: functional; conditions: Aspergillus hiratsukae, isolate CNM-CM-4328, Cornea; how it was run: as §1
Aspergillus fumigatus = experiment: Antimicrobial activity against Aspergillus fumigatus ATCC 2004305 after 48 hrs by broth microdilution method; format: functional; conditions: ATCC 2004305, 48 h
Neosartorya hiratsukae [17] = experiment: Antimicrobial activity against Neosartorya hiratsukae isolate CNM-CM-3305 obtained from skin of patient after 48 hrs by broth microdilution method; format: functional; conditions: Aspergillus hiratsukae, isolate CNM-CM-3305, 48 h; how it was run: as §1
[18] = tested on: Neosartorya pseudofischeri; experiment: Antimicrobial activity against Neosartorya pseudofischeri isolate CNM-CM-3914 obtained from nail of patient after 48 hrs by broth microdilution method; format: functional; conditions: Aspergillus thermomutatus, isolate CNM-CM-3914, 48 h
How it was run: (§2)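 CLSI M38-A broth microdilution with modifications: RPMI 1640 with L-glutamine, MOPS-buffered to pH 7, plus 2% glucose. Inoculum 1 × 10^5 to 5 × 10^5 CFU/ml from 3–5-day cultures. Incubated at 35°C for 48 h, humid. Read visually with a mirror. MIC = complete growth inhibition; echinocandin MEC = altered hyphal morphology. QC strain A. fumigatus ATCC 2004305.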

Aspergillus lentulus [19] = experiment: Antimicrobial activity against Aspergillus lentulus isolate CNM-CM-4387 obtained from sputum of patient after 48 hrs by broth microdilution method; format: functional; conditions: isolate CNM-CM-4387, 48 h; how it was run: as §1
Aspergillus lentulus [20] = experiment: Antimicrobial activity against Aspergillus lentulus isolate CNM-CM-1290 obtained from sputum of patient after 48 hrs by broth microdilution method; format: functional; conditions: isolate CNM-CM-1290, 48 h; how it was run: as §1
[21] = tested on: Neosartorya pseudofischeri; experiment: Antimicrobial activity against Neosartorya pseudofischeri isolate CNM-CM-2270 obtained from sputum of patient after 48 hrs by broth microdilution method; format: functional; conditions: Aspergillus thermomutatus, isolate CNM-CM-2270, 48 h; how it was run: as §2
Aspergillus lentulus [22] = experiment: Antimicrobial activity against Aspergillus lentulus isolate CNM-CM-4415 obtained from sputum of patient after 48 hrs by broth microdilution method; format: functional; conditions: isolate CNM-CM-4415, 48 h; how it was run: as §1
[23] = tested on: Neosartorya pseudofischeri; experiment: Antimicrobial activity against Neosartorya pseudofischeri isolate CNM-CM-3769 obtained from sputum of patient after 48 hrs by broth microdilution method; format: functional; conditions: Aspergillus thermomutatus; how it was run: as §2
[24] = tested on: Neosartorya pseudofischeri; experiment: Antimicrobial activity against Neosartorya pseudofischeri isolate CNM-CM-4060 obtained from sputum of patient after 48 hrs by broth microdilution method; format: functional; conditions: Aspergillus thermomutatus; how it was run: as §2
Aspergillus lentulus [25] = experiment: Antimicrobial activity against Aspergillus lentulus isolate CNM-CM-3538 obtained from sputum of patient after 48 hrs by broth microdilution method; format: functional; conditions: isolate CNM-CM-3538, 48 h; how it was run: as §1
Aspergillus lentulus [26] = experiment: Antimicrobial activity against Aspergillus lentulus isolate CNM-CM-3583 obtained from sputum of patient after 48 hrs by broth microdilution method; format: functional; conditions: isolate CNM-CM-3583, 48 h; how it was run: as §1
Aspergillus viridinutans [27] = experiment: Antimicrobial activity against Aspergillus viridinutans isolate CNM-CM-4518 obtained from nail of patient after 48 hrs by broth microdilution method; format: functional; conditions: isolate CNM-CM-4518, 48 h; how it was run: as §1
[28] = tested on: Aspergillus fumigatiaffinis; experiment: Antimicrobial activity against Aspergillus fumigatiaffinis isolate CNM-CM-2280 obtained from sputum of patient after 48 hrs by broth microdilution method; conditions: isolate CNM-CM-2280, 48 h

CN(C/C=C/C#CC(C)(C)C)Cc1cccc2ccccc12 [TERBINAFINE]
MIC (Aspergillus lentulus [1]): 1 µg/mL (≈ 3.43 µM)
MIC (Aspergillus lentulus [2]): 0.83 µg/mL (≈ 2.85 µM)
MIC (Aspergillus lentulus [3]): 1.75 µg/mL (≈ 6 µM)
MIC (Aspergillus lentulus [4]): 0.66 µg/mL (≈ 2.26 µM)
MIC (Aspergillus lentulus [5]): 0.5 µg/mL (≈ 1.72 µM)
MIC [6]: 1.66 µg/mL (≈ 5.7 µM)
MIC (Neosartorya hiratsukae [7]): 0.25 µg/mL (≈ 0.858 µM)
MIC (Neosartorya hiratsukae [8]): 0.2 µg/mL (≈ 0.686 µM)
MIC (Neosartorya hiratsukae [9]): 0.09 µg/mL (≈ 0.309 µM)
MIC (Aspergillus lentulus [10]): 0.5 µg/mL (≈ 1.72 µM)
MIC (Aspergillus lentulus [11]): 1 µg/mL (≈ 3.43 µM)
MIC [12]: 1.4 µg/mL (≈ 4.8 µM)
MIC (Aspergillus lentulus [13]): 1 µg/mL (≈ 3.43 µM)
MIC (Aspergillus lentulus [14]): 0.5 µg/mL (≈ 1.72 µM)
MIC (Aspergillus viridinutans [15]): 1.2 µg/mL (≈ 4.12 µM)
MIC (Neosartorya hiratsukae [16]): 0.09 µg/mL (≈ 0.309 µM)
MIC (Aspergillus fumigatus): 2 µg/mL (≈ 6.86 µM)
MIC (Neosartorya hiratsukae [17]): 0.06 µg/mL (≈ 0.206 µM)
MIC [18]: 0.5 µg/mL (≈ 1.72 µM)
MIC (Aspergillus lentulus [19]): 0.5 µg/mL (≈ 1.72 µM)
MIC (Aspergillus lentulus [20]): 1.33 µg/mL (≈ 4.56 µM)
MIC [21]: 1 µg/mL (≈ 3.43 µM)
MIC (Aspergillus lentulus [22]): 0.5 µg/mL (≈ 1.72 µM)
MIC [23]: 1.33 µg/mL (≈ 4.56 µM)
MIC [24]: 0.5 µg/mL (≈ 1.72 µM)
MIC (Aspergillus lentulus [25]): 1 µg/mL (≈ 3.43 µM)
MIC (Aspergillus lentulus [26]): 1.25 µg/mL (≈ 4.29 µM)
MIC (Aspergillus viridinutans [27]): 0.75 µg/mL (≈ 2.57 µM)
MIC [28]: 1.66 µg/mL (≈ 5.7 µM)

C[C@@H](c1ncncc1F)[C@](O)(Cn1cncn1)c1ccc(F)cc1F [VORICONAZOLE]
MIC (Aspergillus lentulus [1]): 3.5 µg/mL (≈ 10 µM)
MIC (Aspergillus lentulus [2]): 5.33 µg/mL (≈ 15.3 µM)
MIC (Aspergillus lentulus [3]): 6 µg/mL (≈ 17.2 µM)
MIC (Aspergillus lentulus [4]): 5 µg/mL (≈ 14.3 µM)
MIC (Aspergillus lentulus [5]): 5.6 µg/mL (≈ 16 µM)
MIC [6]: 0.83 µg/mL (≈ 2.38 µM)
MIC (Neosartorya hiratsukae [7]): 1.66 µg/mL (≈ 4.75 µM)
MIC (Neosartorya hiratsukae [8]): 1 µg/mL (≈ 2.86 µM)
MIC (Neosartorya hiratsukae [9]): 0.5 µg/mL (≈ 1.43 µM)
MIC (Aspergillus lentulus [10]): 5.33 µg/mL (≈ 15.3 µM)
MIC (Aspergillus lentulus [11]): 5.33 µg/mL (≈ 15.3 µM)
MIC [12]: 5.6 µg/mL (≈ 16 µM)
MIC (Aspergillus lentulus [13]): 4 µg/mL (≈ 11.5 µM)
MIC (Aspergillus lentulus [14]): 3 µg/mL (≈ 8.59 µM)
MIC (Aspergillus viridinutans [15]): 4 µg/mL (≈ 11.5 µM)
MIC (Neosartorya hiratsukae [16]): 1.25 µg/mL (≈ 3.58 µM)
MIC (Aspergillus fumigatus): 0.25 µg/mL (≈ 0.716 µM)
MIC (Neosartorya hiratsukae [17]): 0.375 µg/mL (≈ 1.07 µM)
MIC [18]: 6.66 µg/mL (≈ 19.1 µM)
MIC (Aspergillus lentulus [19]): 4 µg/mL (≈ 11.5 µM)
MIC (Aspergillus lentulus [20]): 4.5 µg/mL (≈ 12.9 µM)
MIC [21]: 3 µg/mL (≈ 8.59 µM)
MIC (Aspergillus lentulus [22]): 5.33 µg/mL (≈ 15.3 µM)
MIC [23]: 3.33 µg/mL (≈ 9.53 µM)
MIC [24]: 3.33 µg/mL (≈ 9.53 µM)
MIC (Aspergillus lentulus [25]): 7.5 µg/mL (≈ 21.5 µM)
MIC (Aspergillus lentulus [26]): 3.5 µg/mL (≈ 10 µM)
MIC (Aspergillus viridinutans [27]): 4 µg/mL (≈ 11.5 µM)
MIC [28]: 6.66 µg/mL (≈ 19.1 µM)
